The source of these data is ChEMBL document CHEMBL4834477, “Synthesis and biological evaluation of novel purinyl quinazolinone derivatives as PI3Kδ-specific inhibitors for the treatment of hematologic malignancies” (Bioorg Med Chem, 2021).

Data set [1] deals with Phosphatidylinositol 4,5-bisphosphate 3-kinase catalytic subunit beta isoform (Homo sapiens, UniProt P42338). Nature of the data set: Inhibition of recombinant human full length His-tagged p110beta expressed in baculovirus expression system measured after 60 mins in presence of ATP by ATP-competitive binding assay. A digest of the protocol: (§1)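 SelectScreen ATP-competitive assay using 10-point titration with 1 μM top final compound concentration. Kinase, substrate and ATP mixed in 30 mM HEPES buffer and reacted 60 min. IC50 taken as the mean of three independent experiments.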

Data set [2] can be described thus: AUC (last) in Sprague-Dawley rat at 1 mg/kg, po measured for 24 hrs by LC-MS/MS analysis. Also noted: route oral, dose 1 mg/kg, time 24 hrs. Conditions: in vivo. Format: ADME, organism-based. In outline:
(§2)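 Sprague-Dawley rats dosed orally at 1 or 3 mg/kg, three animals per group. Blood sampled at 0.25, 0.5, 1, 2, 4, 8 and 24 h post-dose. Plasma separated by centrifugation, extracted and quantified by LC-MS/MS. PK parameters (Cmax, AUClast, Tmax, t1/2) derived by non-compartmental software.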

Data set [3] deals with PI3-kinase p110-alpha/p85-alpha (Homo sapiens, UniProt P42336). Nature of the data set: Inhibition of recombinant human full length N-terminal His-tagged p110alpha/p85alpha expressed in baculovirus expression system measured after 60 mins in presence of ATP by ATP-competitive binding assay. A digest of the protocol:
as §1

Data set [4] in a line: Half life in Sprague-Dawley rat at 1 mg/kg, po measured for 24 hrs by LC-MS/MS analysis. Format: ADME, organism-based. The settings on record: in vivo. A digest of the protocol: as §2

PI3-kinase p110-alpha/p85-alpha, sequence (P27986 whole entry): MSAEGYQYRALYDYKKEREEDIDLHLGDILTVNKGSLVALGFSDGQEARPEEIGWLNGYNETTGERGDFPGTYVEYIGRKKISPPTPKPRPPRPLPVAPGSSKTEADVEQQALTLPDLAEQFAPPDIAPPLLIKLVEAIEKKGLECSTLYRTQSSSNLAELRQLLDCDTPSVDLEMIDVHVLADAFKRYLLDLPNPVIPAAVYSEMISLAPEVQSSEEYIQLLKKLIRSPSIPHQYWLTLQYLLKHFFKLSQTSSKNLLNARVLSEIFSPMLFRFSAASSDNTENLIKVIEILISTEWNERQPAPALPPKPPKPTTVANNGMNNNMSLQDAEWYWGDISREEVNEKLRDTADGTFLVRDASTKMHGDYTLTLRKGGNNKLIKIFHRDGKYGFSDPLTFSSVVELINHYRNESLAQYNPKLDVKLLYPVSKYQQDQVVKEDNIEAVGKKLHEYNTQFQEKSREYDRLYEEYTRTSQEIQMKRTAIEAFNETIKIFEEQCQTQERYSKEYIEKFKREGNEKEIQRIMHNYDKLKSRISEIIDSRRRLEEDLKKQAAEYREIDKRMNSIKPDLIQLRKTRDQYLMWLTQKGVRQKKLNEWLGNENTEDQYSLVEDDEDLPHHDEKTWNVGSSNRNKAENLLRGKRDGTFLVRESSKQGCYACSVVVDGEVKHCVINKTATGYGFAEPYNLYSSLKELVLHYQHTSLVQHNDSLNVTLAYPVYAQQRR
PI3-kinase p110-alpha/p85-alpha, sequence (P42336 whole entry): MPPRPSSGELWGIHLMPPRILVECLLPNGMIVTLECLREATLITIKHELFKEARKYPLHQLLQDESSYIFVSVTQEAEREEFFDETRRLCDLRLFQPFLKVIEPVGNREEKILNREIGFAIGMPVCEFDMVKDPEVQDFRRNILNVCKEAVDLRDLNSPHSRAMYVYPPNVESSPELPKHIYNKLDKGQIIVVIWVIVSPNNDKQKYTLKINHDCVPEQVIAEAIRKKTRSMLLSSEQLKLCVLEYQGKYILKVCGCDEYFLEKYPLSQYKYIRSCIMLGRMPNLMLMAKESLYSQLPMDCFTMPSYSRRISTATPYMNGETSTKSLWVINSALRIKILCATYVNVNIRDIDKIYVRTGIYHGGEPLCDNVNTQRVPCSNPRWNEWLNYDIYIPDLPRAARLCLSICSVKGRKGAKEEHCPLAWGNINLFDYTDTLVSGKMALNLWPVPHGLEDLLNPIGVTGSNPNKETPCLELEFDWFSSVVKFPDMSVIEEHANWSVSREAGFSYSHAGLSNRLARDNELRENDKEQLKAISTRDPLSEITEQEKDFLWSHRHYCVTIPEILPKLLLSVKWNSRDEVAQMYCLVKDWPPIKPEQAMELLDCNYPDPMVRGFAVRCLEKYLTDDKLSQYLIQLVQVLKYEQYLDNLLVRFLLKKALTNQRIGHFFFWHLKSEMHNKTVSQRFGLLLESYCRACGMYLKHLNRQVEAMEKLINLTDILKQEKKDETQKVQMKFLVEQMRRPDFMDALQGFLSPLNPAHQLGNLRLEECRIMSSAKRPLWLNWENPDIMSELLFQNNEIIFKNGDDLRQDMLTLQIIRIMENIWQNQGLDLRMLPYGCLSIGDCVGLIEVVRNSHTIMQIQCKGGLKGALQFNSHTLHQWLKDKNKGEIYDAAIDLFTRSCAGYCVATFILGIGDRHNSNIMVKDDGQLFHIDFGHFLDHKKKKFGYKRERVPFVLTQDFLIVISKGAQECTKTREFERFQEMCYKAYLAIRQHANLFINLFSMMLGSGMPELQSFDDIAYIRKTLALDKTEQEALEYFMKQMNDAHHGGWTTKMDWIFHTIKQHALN
Phosphatidylinositol 4,5-bisphosphate 3-kinase catalytic subunit beta isoform, sequence (P42338 whole entry, canonical isoform): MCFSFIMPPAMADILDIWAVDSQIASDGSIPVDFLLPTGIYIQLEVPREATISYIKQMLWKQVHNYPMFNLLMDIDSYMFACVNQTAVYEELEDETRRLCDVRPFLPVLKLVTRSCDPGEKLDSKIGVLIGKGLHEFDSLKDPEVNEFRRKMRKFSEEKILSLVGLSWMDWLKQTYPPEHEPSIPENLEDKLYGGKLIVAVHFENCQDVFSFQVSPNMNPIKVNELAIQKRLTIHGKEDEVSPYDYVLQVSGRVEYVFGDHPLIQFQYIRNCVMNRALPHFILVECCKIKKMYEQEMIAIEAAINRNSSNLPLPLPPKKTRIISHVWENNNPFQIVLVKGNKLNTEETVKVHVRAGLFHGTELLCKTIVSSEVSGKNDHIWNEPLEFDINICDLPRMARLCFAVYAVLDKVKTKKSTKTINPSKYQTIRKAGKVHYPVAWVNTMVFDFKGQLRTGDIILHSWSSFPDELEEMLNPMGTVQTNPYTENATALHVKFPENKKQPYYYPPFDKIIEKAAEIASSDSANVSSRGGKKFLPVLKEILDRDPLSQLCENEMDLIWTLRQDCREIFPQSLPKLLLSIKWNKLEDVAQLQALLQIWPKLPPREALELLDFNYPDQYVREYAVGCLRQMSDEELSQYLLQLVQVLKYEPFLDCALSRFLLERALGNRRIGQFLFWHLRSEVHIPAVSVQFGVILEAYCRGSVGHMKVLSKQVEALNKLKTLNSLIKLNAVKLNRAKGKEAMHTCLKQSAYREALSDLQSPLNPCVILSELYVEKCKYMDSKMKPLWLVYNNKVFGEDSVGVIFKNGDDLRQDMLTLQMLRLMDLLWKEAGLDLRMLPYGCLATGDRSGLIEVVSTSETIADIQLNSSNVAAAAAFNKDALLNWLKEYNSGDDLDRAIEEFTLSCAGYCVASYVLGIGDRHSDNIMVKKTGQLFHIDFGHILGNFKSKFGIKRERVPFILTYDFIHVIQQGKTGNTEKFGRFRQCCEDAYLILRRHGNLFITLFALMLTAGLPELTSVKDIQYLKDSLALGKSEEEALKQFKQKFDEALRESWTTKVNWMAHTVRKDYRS

`O=c1c2c(F)cccc2nc([C@@H](Nc2ncnc3nc[nH]c23)C2CC2)n1-c1ccccc1`: the IC50 (commonly the concentration that gives 50% inhibition) in data set [1] turned out to be 199 nM; in data set [3], 222 nM. Also, the AUC(0-t) (usually exposure summed from dosing to a finite time, without extrapolation to infinity) at 24 h in data set [2] came to 81 ng·h/mL. Also, the half-life (as a rule, the time in which the quantity being followed falls by half) in data set [4] is 10.2 h.
